Measurements gathered from unrelated publications.
Compare with care: the assays were run in different laboratories.
Target: Myotonin-protein kinase (DMPK, Homo sapiens, UniProt Q09013)
Residues used in one study (Q09013 1-629): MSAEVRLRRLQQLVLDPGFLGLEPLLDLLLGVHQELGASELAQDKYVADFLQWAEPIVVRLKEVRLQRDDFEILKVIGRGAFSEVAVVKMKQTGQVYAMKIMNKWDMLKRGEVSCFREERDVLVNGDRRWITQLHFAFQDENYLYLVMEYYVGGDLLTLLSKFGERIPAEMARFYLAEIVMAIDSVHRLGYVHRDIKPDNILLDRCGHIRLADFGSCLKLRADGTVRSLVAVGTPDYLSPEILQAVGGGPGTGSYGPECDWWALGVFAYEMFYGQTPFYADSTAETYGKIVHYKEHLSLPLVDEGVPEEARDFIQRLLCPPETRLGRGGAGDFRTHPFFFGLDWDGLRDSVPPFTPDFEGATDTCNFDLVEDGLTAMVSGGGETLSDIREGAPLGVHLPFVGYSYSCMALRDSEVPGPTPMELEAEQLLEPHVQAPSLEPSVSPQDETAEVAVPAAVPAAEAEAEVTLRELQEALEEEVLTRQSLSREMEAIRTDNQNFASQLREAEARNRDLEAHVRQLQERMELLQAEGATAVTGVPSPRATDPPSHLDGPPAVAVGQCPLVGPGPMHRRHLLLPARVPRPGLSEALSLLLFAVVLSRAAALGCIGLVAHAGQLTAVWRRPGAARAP

`COc1cnc(Nc2cccc(S(N)(=O)=O)c2)nc1N1CCN(c2ccccc2)CC1` gave a remaining binding of 100% (binding; competition with immobilised ligand; 1 µM).
With `O=C(NCC1CCOCC1)c1n[nH]cc1NC(=O)c1c(F)cccc1F` the remaining binding was 38% (binding; competition with immobilised ligand; 1 µM).
With `O=C1CCc2cc(Nc3cc(OC4CCOCC4)c([N+](=O)[O-])cc3Cl)ccc2N1` the remaining binding was 96% (cell-free assay; competition with immobilised ligand; 1 µM).
`Cc1cnc(Nc2ccc(C(=O)N3CCC(N4CCCC4)CC3)cc2)nc1-c1cc2ccccc2s1` has a remaining binding of 100% (binding; competition with immobilised ligand; 1 µM).
`N[C@@H]1CCN(c2nccc(-c3cnn4ncccc34)n2)C1` has a remaining binding of 94% (binding; 1 µM).
The remaining binding of `O=C(NCCCN1CCOCC1)c1ccc(Nc2nccc(-c3cc4ccccc4s3)n2)cc1` is reported as 100% (binding; competition with immobilised ligand; 1 µM).
`c1cnn2ncc(-c3ccnc(N4CCC45COC5)n3)c2c1` gave a remaining binding of 98% (binding; 1 µM).
For `FC(F)(F)Oc1cccc(-c2cnc3ccc(-c4ccncc4)nn23)c1`, the remaining binding was 99% (cell-free assay; competition with immobilised ligand; 5 µM).
For `C[C@@H]1CCN(c2nccc(-c3cnn4ncccc34)n2)C1`, the remaining binding was 90% (binding; 1 µM).
`CO[C@@H](C)c1c(Nc2ccc([C@@H](N(C)C(=O)C3CCS(=O)(=O)CC3)C(F)(F)F)cc2)cnc2cc(Cl)nn12` has a remaining binding of 91% (cell-free assay; competition with immobilised ligand; 1 µM).
`Cc1cnn2ncc(-c3ccnc(N(C)C)n3)c2c1` gave a remaining binding of 100% (binding; 1 µM).
`C=CC(=O)N1CCC(C(=O)NCC(=O)N2CCN(c3nc(-c4cnc(N)nc4C(F)F)nc(N4CCOCC4)n3)CC2)CC1` gave a remaining binding of 87% (binding; competition with immobilised ligand; 1 µM).
The remaining binding of `CCN1CCN(Cc2ccc(C(=O)Nc3ccc(C)c(Oc4ccc5c(c4)CC(=O)N5)c3)cc2C(F)(F)F)CC1` is reported as 88% (binding; competition with immobilised ligand; 1 µM).
`CN(c1nccc(-c2cnn3ncccc23)n1)C1CC1` has a remaining binding of 100% (binding; 1 µM).
For `CNCc1ccccc1-c1csc([C@H](C)Nc2nc(C)nc3cc(OC)c(OC)cc23)c1`, the remaining binding was 85% (cell-free assay; competition with immobilised ligand; 1 µM).
`CN(C)c1ncc(F)c(-c2cnn3ncccc23)n1` gave a remaining binding of 100% (binding; 1 µM).
With `CNC(=O)c1ccc(Nc2ncc(C(F)(F)F)c(NCc3nccnc3N(C)S(C)(=O)=O)n2)cc1` the remaining binding was 16% (cell-free assay; competition with immobilised ligand; 0.1 µM).
For `CN(C)c1nccc(-c2cnc3ncccn23)n1`, the remaining binding was 82% (binding; 1 µM).
`C[C@H](c1cccc(C#N)c1)n1cc(Cl)cc(C(N)=O)c1=N` gave a remaining binding of 100% (cell-free assay; competition with immobilised ligand; 1 µM).
With `O=C(NCCCN1CCOCC1)c1ccc(Nc2ncc(Cl)c(-c3ccc(Cl)s3)n2)cc1` the remaining binding was 100% (binding; competition with immobilised ligand; 1 µM).
`COc1cnc(Nc2cccc(S(N)(=O)=O)c2)nc1N1CCN(c2ccccc2)C(=O)C1` has a remaining binding of 100% (binding; competition with immobilised ligand; 1 µM).
With `C[C@H](NC(=O)c1cnc2n1[C@](C)(Cc1ccc(C#N)cc1)C(=O)N2c1cc(Cl)c(F)c(Cl)c1)C(=O)NC1(c2ccccn2)CC1` the remaining binding was 67% (cell-free assay; competition with immobilised ligand; 1 µM).
